Screening results from PubChem.
SIAE inh: blocks human sialic acid acetylesterase | actives 0.69% (n = 370,000) | SIAE FP-Rh probe binding, fluorescence polarization | inhibition, % at 9.66 µM;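 active = inhibition above a cutoff: mean of compounds within the control limits plus 3 SD of those, cut at about 17% in these data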;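 note: 0% = plate median of compound wells and 100% = probe without SIAE protein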
ABHD4 inh: ABHD4 (mouse) inhibition, primary FP screen; Q8VD66; purified mABHD4, FP-Rh probe fluorescence polarization; inhibition, % at 8.92 µM; actives 0.54% (n = 370,000); AID 720543;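 active = inhibition exceeding the mean over every tested compound plus 3 SD, cut at about 30% in these data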;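 note: 0% = plate median of compound wells and 100% = S159A mutant with DMSO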
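assay system = mABHD4 protein | compound dosing = single nominal dose of 8.92 µM, 0.89% DMSO final | read-out basis = percent inhibition of probe binding, normalized to plate controls | schedule = Enzyme–compound pre-incubation 45 min, then probe 60 min, both 25 °C | detection = fluorescence polarization, excitation 525 nm, emission 598 nm, BODIPY TMR filters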
TCR CD3 inh: inhibitors of human TCR-CD3 interaction. AID 651800. TAMRA-labeled TCR probe fluorescence, biochemical. actives 0.37% (n = 360,000). inhibition, % at 9.4 µM; in the data active = inhibition above about 19%;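 note: recombinant mutant TCR 2C K166C tagged with TAMRA read by polarization; 0% = receptor in buffer alone and 100% = receptor with positive control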
PRMT1 inh: PRMT1 (human) inhibition, primary screen; Q99873; recombinant PRMT1, activity-based probe fluorescence polarization; inhibition, % at 2.79 µM; actives 1.3% (n = 370,000); AID 652257;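 active = inhibition above about 21% made by adding two undisclosed values, limit read from the data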
HTRA1 inhibitor: blocks human HTRA1 serine peptidase | recombinant HTRA1, FP-rhodamine activity-based probe, fluorescence polarization | inhibition, % at 5.96 µM | actives 0.5% (n = 340,000) | AID 504803; in the data active = inhibition above about 36%;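 note: 0% = enzyme with DMSO and 100% = wells lacking enzyme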
Target sequence (Q92743 whole entry, looked up): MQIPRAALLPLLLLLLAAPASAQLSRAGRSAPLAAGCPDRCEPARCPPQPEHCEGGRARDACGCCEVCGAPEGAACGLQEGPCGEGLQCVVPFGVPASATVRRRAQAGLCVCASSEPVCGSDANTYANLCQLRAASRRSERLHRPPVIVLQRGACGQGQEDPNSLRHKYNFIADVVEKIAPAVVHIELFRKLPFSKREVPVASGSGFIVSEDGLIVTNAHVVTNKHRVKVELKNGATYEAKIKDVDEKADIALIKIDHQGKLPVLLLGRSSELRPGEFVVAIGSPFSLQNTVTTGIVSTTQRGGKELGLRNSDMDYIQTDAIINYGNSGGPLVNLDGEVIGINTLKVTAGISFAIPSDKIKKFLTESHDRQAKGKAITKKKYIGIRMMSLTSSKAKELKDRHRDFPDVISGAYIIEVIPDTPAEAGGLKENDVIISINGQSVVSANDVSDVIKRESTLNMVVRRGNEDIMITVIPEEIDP
mABHD4 conf: ABHD4 (mouse) inhibition, FP confirmation | purified mABHD4, FP-Rh probe fluorescence polarization | AID 720658 | shares compounds with ABHD4 inh | inhibition, % at 8.92 µM | actives 55% (n = 1,800);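 active = mean inhibition across replicates above the hit cutoff set in the primary screen, cut at about 30% in these data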;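 note: 0% = wild-type ABHD4 with DMSO and 100% = catalytically dead S159A mutant with DMSO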
SIAE confirm: confirmation of human SIAE inhibitors. inhibition, % at 9.66 µM. actives 13% (n = 2,300). shares compounds with SIAE inh. AID 1117263. SIAE FP-Rh activity-based probe, fluorescence polarization;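 active = mean inhibition of the replicates above the hit cutoff set in the primary screen, cut at about 17% in these data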;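 note: 0% = SIAE with DMSO and probe and 100% = probe without SIAE; inhibitors lower polarization as more probe stays unbound to SIAE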
Starred values were filed as active, the others as inactive; . = no result given. Hits are enriched below; roughly 2.6% of the tested compounds scored in any of these assays.

SMILES	SIAE inh	ABHD4 inh	TCR CD3 inh	PRMT1 inh	HTRA1 inhibitor	mABHD4 conf	SIAE confirm
Cc1csc(N/N=C/c2ccc(O)c([N+](=O)[O-])c2)n1	17*	50*	13	48*	20	83*	-3
CNC(=O)c1ccc(-c2sc3nc(N4CCOCC4)c4c(c3c2N)CCCC4)o1	22*	32*	1	8	12	27	5
O=C(O)COc1ccccc1/C=N/NC(=O)c1cc2ccccc2cc1O	48*	37*	5	18	14	12	53*
O=C(O)CSc1nnc(NC(=O)c2ccc3c(c2)OCO3)s1	0	2	2	-3	6	.	.
CCCn1c(CN2CCN(C(=O)OCC)CC2)nc2cc(NC(C)=O)ccc21	6	5	9	-1	2	.	.
Cc1ccc(OCCn2cc(/C(N)=N/O)c3ccccc32)cc1C	20*	-1	3	-2	-18	.	9
O=C(N/N=C/c1c(O)ccc2ccccc12)c1cccnc1	27*	30*	7	-6	31	32*	-4
CCCCc1ncc(CN2CCC(n3nccc3NC(=O)C(OC)c3ccccc3)CC2)[nH]1 (stereo unspecified)	2	1	11	3	-1	.	.
CN1CCS/C1=C/C=C1/SC(=S)N(Cc2ccccc2)C1=O	22*	86*	1	-54	3	20	22*
CN(CC(=O)Nc1ccccc1Cl)C(=O)COC(=O)c1ccc(=O)n(Cc2ccccc2)n1	4	1	-3	3	0	.	.
CCOC(=O)C1=CC[C@@H](c2cc3cc(OC)ccc3n2C)N(S(=O)(=O)c2ccc(C)cc2)[C@H]1C(=O)OCC	-1	4	1	-2	-5	.	.
C=C(C)C(=O)Oc1ccc(N=Nc2ccc(C)cc2)ccc1=O	18*	50*	9	8	.	59*	6
CCOC(=O)[C@]12CCC=C1N(Cc1ccc(Cl)cc1Cl)C(=O)[C@H](CC(=O)NCC13CC4CC(CC(C4)C1)C3)C2	-4	3	2	1	.	.	.
O=S(=O)(NC(=NCc1ccccc1)c1ccccc1)c1ccccc1	1	-4	0	0	-2	.	.
COc1ccccc1-c1cccc2nccn12	7	3	2	-4	.	.	.
Nc1[nH]c(C(=O)c2ccccc2)c(-c2ccc(Cl)cc2Cl)c1C(=O)NCCc1c[nH]c2ccccc12	19*	33*	4	2	.	26	15
CC(C)CN1C(=O)C(=O)N(CC(=O)N(C)CC(=O)Nc2ccc(F)cc2)C1=O	20*	-1	-1	-5	-1	.	3
COc1ccccc1-n1c(=O)c2c3c(sc2n2c(=S)[nH]nc12)CCC3	18*	34*	-1	4	-3	29	4
Cn1c(CCN2CCN(c3ccccn3)CC2)nc2cc(NC(=O)COc3ccccc3)ccc21	70*	-3	0	2	0	.	1
O=C(NNC(=O)c1cc2ccccc2cc1O)Nc1ccccc1F	5	18	13	3	22	.	.
Nc1cc(Cl)nc(N/N=C/c2c(O)ccc3ccccc23)n1	19*	32*	-2	2	29	27	10
Cc1ccc(/C=N/Nc2ccnc3cc(Cl)ccc23)c(C)c1	44*	12	6	-4	-11	.	59*
CC(=O)Oc1ccc(/C=C(\NC(=O)c2ccco2)C(=O)NCc2ccco2)cc1	4	5	3	-3	4	.	.
CC(C)c1ccc(NC(=O)COC(=O)CC2CCCC2)cc1	20*	-1	-3	3	-11	.	-1
Cc1ccc(C2(C)NC(=O)N(CC(=O)N3c4ccccc4NC(=O)CC3C)C2=O)cc1 (stereo unspecified)	-9	-7	8	-1	-1	.	.
CN(C)S(=O)(=O)c1cccc(NC(=O)COC(=O)/C=C/c2ccco2)c1	2	4	4	9	-6	.	.
Cc1ccc2c(c1)[C@H]1[C@H](CO2)[C@H](c2ccccc2)[C@]2(C)C(=O)N(Cc3ccc(Cl)cc3)CC(=O)N12	-6	-15	3	-3	-43	.	.
COc1ccc(Nc2nc(N)c([N+](=O)[O-])c(NCc3ccccc3)n2)cc1	24*	-2	3	-9	-1	.	5
